High-throughput results (PubChem BioAssay)
rCAG RNA binder: r(CAG) repeat RNA binding; AID 651821; TO-PRO-1 dye displacement fluorescence; hit rate 1.3% among 370,000; inhibition, % at 3 µM;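 active = inhibition above the plate cutoff, the mean of all test compounds on that plate plus 3 SD, cut at about 35% in these data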;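 also: 0% = DMSO alone and 100% = 100 µM mitoxantrone as full dye displacement; higher means more dye released from RNA so lower well fluorescence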
SIAE primary: human SIAE inhibition, primary screen; SIAE FP-Rh probe binding, fluorescence polarization; inhibition, % at 9.66 µM; hit rate 0.69% among 370,000; AID 1053197;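 active = inhibition above a cutoff: mean of compounds within the control limits plus 3 SD of those, cut at about 17% in these data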;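 also: 0% = plate median of compound wells and 100% = probe without SIAE protein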
ABHD4 inh: ABHD4 (mouse) inhibition, primary FP screen | purified mABHD4, FP-Rh probe fluorescence polarization | inhibition, % at 8.92 µM | hit rate 0.54% among 370,000 | AID 720543;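 active = inhibition exceeding the mean over every tested compound plus 3 SD, cut at about 30% in these data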;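 also: 0% = plate median of compound wells and 100% = S159A mutant with DMSO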
Target sequence (Q8VD66 whole entry, looked up): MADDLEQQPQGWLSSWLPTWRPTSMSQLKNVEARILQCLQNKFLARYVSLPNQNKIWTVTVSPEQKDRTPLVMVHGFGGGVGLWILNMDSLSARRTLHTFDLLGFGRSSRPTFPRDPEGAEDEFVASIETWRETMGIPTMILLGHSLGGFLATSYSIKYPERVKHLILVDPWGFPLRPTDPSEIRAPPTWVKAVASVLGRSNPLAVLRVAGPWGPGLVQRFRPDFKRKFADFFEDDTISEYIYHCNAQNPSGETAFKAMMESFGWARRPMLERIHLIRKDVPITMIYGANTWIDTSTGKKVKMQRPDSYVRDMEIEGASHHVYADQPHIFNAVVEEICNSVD
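Test system: mouse ABHD4 enzyme, wild type. Reagent: FP-Rh fluorescent activity-based probe, added after compound pre-incubation. Timing: pre-incubation 45 min, probe exposure 60 min, at 25 °C. Technique: FP readout, ex 525 nm / em 598 nm. Benchmarks: high control S159A mutant with DMSO, low control median of compound wells.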
HTRA1 inh: inhibitors of human serine peptidase HTRA1; Q92743; hit rate 0.5% among 340,000; AID 504803; inhibition, % at 5.96 µM; recombinant HTRA1, FP-rhodamine activity-based probe, fluorescence polarization; in the data active = inhibition above about 36%;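 also: 0% = enzyme with DMSO and 100% = wells lacking enzyme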
TCR CD3 inh: blocks the human TCR-CD3 interaction; TAMRA-labeled TCR probe fluorescence, biochemical; inhibition, % at 9.4 µM; hit rate 0.37% among 360,000; AID 651800;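 also: recombinant mutant TCR 2C K166C tagged with TAMRA read by polarization; 0% = receptor in buffer alone and 100% = receptor with positive control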
BSA probe FL: interferes with TAMRA-BSA probe, flagging TCR-CD3 hits | inhibition, % at 9.4 µM | TAMRA-labeled BSA probe fluorescence counterscreen | hit rate 10% among 1,200 | shares compounds with TCR CD3 inh | AID 652035; in the data active = inhibition above about 23%;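 also: 0% = buffer low control and 100% = reference high control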
TCR-CD3 conf: confirmation of human TCR-CD3 interaction inhibitors | shares compounds with TCR CD3 inh | TAMRA-labeled TCR probe fluorescence binding assay | inhibition, % at 9.4 µM | hit rate 48% among 1,200
* hit, by the source's call. In the library only some 2.5% were active in any assay of this set; here they are far more common. Rule as the data show it, unless noted: active = inhibition above about 19%; inactive = the rest.

CN1CCN(C2=C(NS(=O)(=O)c3cccs3)C(=O)c3ccccc3C2=O)CC1 was read as rCAG RNA binder -1.1, SIAE primary -2.6, ABHD4 inh 2.5, HTRA1 inh 1.5 and TCR CD3 inh 1.1.
C[C@@H](NC(=O)c1ncn(C)c1C(=O)N[C@H](C)c1ccccc1)c1ccccc1 was read as rCAG RNA binder -1.6, SIAE primary 2.0, ABHD4 inh -10.7, HTRA1 inh -4.2 and TCR CD3 inh 4.0.
Cc1cc(Cl)c(S(=O)(=O)Nc2ccc(S(=O)(=O)N3CCOCC3)cc2)cc1OCC(N)=O was read as rCAG RNA binder 3.9, SIAE primary 0.4, ABHD4 inh -1.9, HTRA1 inh -12.0 and TCR CD3 inh 0.9.
`Cc1nnc(SCC(=O)Nc2ccc3[nH]c(=O)[nH]c3c2)s1` gave rCAG RNA binder 0.7, SIAE primary 0.9, ABHD4 inh -3.4, HTRA1 inh 7.3 and TCR CD3 inh 4.7.
`CN(c1ccccc1)S(=O)(=O)c1ccc(Cl)c(C(=O)Nc2ccc(-c3nc4ccccc4[nH]3)cc2)c1` gave rCAG RNA binder 21.0, SIAE primary -139.2, ABHD4 inh -106.3, HTRA1 inh -79.0, TCR CD3 inh 59.9*, BSA probe FL 26.9* and TCR-CD3 conf 54.3*.
Screening Cc1cccc(C)c1NC(=O)CN1C(=O)NC(C)(CCc2ccccc2)C1=O (stereo unspecified) returned rCAG RNA binder -6.0, SIAE primary -1.4, ABHD4 inh -1.7, HTRA1 inh 1.9, TCR CD3 inh 59.2*, BSA probe FL 3.6 and TCR-CD3 conf 6.4.
For O=C(NNC(=O)C1CCN(S(=O)(=O)c2c(Cl)cccc2Cl)CC1)c1ccccc1O the results were rCAG RNA binder 16.9, SIAE primary 5.8, ABHD4 inh 7.8, HTRA1 inh 14.8, TCR CD3 inh 31.0*, BSA probe FL -11.1 and TCR-CD3 conf 27.4*.
For CCN(CC)S(=O)(=O)c1cccc(C(=O)N/N=C(\C)c2ccc(O)cc2O)c1 the results were rCAG RNA binder 20.6, SIAE primary 11.2, ABHD4 inh 20.6, HTRA1 inh 20.6, TCR CD3 inh 41.2*, BSA probe FL -19.3 and TCR-CD3 conf 44.4*.
O=C(NNC(=O)c1ccccc1F)c1cccc(-n2cccc2)c1 was read as rCAG RNA binder 17.9, SIAE primary -3.5, ABHD4 inh 1.8, HTRA1 inh 4.1, TCR CD3 inh 21.9*, BSA probe FL 0.1 and TCR-CD3 conf 26.1*.
For O=C(NNC(=O)c1ccc2ccccc2c1O)NC1CCCCC1 the results were rCAG RNA binder 5.9, SIAE primary 16.9, ABHD4 inh 5.7, HTRA1 inh 20.1, TCR CD3 inh 20.4*, BSA probe FL -6.5 and TCR-CD3 conf 20.9*.
Screening CC1(C(=O)NS(=O)(=O)c2cccc(F)c2)CCN1C(=O)CCc1ccc(Cl)cc1Cl (stereo unspecified) returned rCAG RNA binder 30.4, SIAE primary 6.6, ABHD4 inh 0.3 and TCR CD3 inh -0.3.
Cc1oc2c(CN3CCCCC3C)c(O)ccc2c(=O)c1-c1ccccc1 (stereo unspecified) was read as rCAG RNA binder -1.2, SIAE primary -0.5, ABHD4 inh 2.4, HTRA1 inh -0.2 and TCR CD3 inh -2.1.
O=[N+]([O-])c1cc(C(F)(F)F)ccc1NC1CCN(Cc2ccccc2)CC1 was read as rCAG RNA binder -6.7, SIAE primary 1.9, ABHD4 inh -2.0, TCR CD3 inh 38.9*, BSA probe FL 10.3 and TCR-CD3 conf 3.7.
CN1C(=O)C(C(=O)Nc2ccccc2F)c2ccccc21 (stereo unspecified) was read as rCAG RNA binder 5.7, SIAE primary 0.7, ABHD4 inh 6.3, HTRA1 inh -1.2, TCR CD3 inh 19.2*, BSA probe FL -1.8 and TCR-CD3 conf 1.1.
CC(NC(=O)c1ccc(Br)s1)C1CCCO1 (stereo unspecified) was read as HTRA1 inh 4.7.
`OC(c1ccccc1)(c1ccccc1)C1CCN(CCCNc2ccccc2Br)CC1` gave rCAG RNA binder 1.9, SIAE primary -1.9 and ABHD4 inh 10.7.
Screening COc1ccc(-n2ncc3c2CC(C)(C)CC3NC(=O)CCC2=NNC(=O)CC2)cc1 (stereo unspecified) returned rCAG RNA binder -5.4, SIAE primary -2.5, ABHD4 inh -1.8, HTRA1 inh -2.6 and TCR CD3 inh 4.8.
Screening CS(=O)(=O)c1ccccc1C(=O)Nc1ccc(-c2nc3ccccc3[nH]2)cc1 returned rCAG RNA binder 2.7, SIAE primary 1.1, ABHD4 inh -3.9, HTRA1 inh -5.3 and TCR CD3 inh 0.3.
For O=C(N/N=C/c1cccc([N+](=O)[O-])c1O)c1cccs1 the results were rCAG RNA binder 6.9, SIAE primary 6.6, ABHD4 inh 23.4, HTRA1 inh 8.8, TCR CD3 inh 28.7*, BSA probe FL -9.6 and TCR-CD3 conf 31.4*.
Cc1ccc(C(=O)NNC(=O)c2ccc3ccccc3c2O)cc1 was read as rCAG RNA binder 12.3, SIAE primary -1.7, ABHD4 inh 10.7, HTRA1 inh -2.4, TCR CD3 inh 43.1*, BSA probe FL -6.0 and TCR-CD3 conf 34.3*.
For CC(Oc1ccc2c3c(c(=O)oc2c1)CCC3)C(=O)NC1CCN(Cc2ccccc2)CC1 (stereo unspecified) the results were rCAG RNA binder -3.9, SIAE primary -3.7, ABHD4 inh 1.6, HTRA1 inh 2.2 and TCR CD3 inh 3.3.
Screening COc1ccc(C(C[N+](=O)[O-])c2c(C)[nH]c3ccccc23)cc1OC (stereo unspecified) returned rCAG RNA binder 3.5, SIAE primary 11.4, ABHD4 inh -5.0, HTRA1 inh -0.2 and TCR CD3 inh 4.2.
For COc1ccc(NC(=O)CSCC(=O)Nc2sccc2C#N)cc1 the results were rCAG RNA binder 7.9, SIAE primary 5.5, ABHD4 inh 22.7, HTRA1 inh 10.7, TCR CD3 inh 21.3*, BSA probe FL 9.4 and TCR-CD3 conf 5.1.
O=C(NNC(=O)c1ccc(O)cc1O)c1ccc(-c2ccccc2)cc1 was read as rCAG RNA binder 13.1, SIAE primary 1.5, ABHD4 inh 3.7, HTRA1 inh 23.8, TCR CD3 inh 28.3*, BSA probe FL -9.0 and TCR-CD3 conf 22.3*.
`O=C(NC(NC(=S)Nc1cccc(Cl)c1)C(Cl)(Cl)Cl)OCc1ccccc1` (stereo unspecified) gave rCAG RNA binder 8.9, SIAE primary -19.1, ABHD4 inh -121.8, HTRA1 inh -84.9, TCR CD3 inh 24.1*, BSA probe FL 6.2 and TCR-CD3 conf 4.3.
`Cc1ccc(NC(=O)C2C(=O)N(C)c3ccccc32)cc1` (stereo unspecified) gave rCAG RNA binder 3.3, SIAE primary 0.4, ABHD4 inh -5.1, HTRA1 inh 2.2 and TCR CD3 inh 1.8.
